# In ChEMBL document CHEMBL1149190, “Generation of new protein kinase inhibitors utilizing cytochrome p450 mutant enzymes for indigoid synthesis” (J Med Chem, 2004):
# Tests used:
# [1] = biological target: T1, Glycogen synthase kinase-3 (Homo sapiens, UniProt P49840+P49841); assay: (§1) Residual porcine GSK-3-alpha/beta kinase activity with L240C mutant cytochrome P450 2A6 extract; type: protein assay; details: Sus scrofa; target entry is the homologue from another species
# Procedure, shortened: (§2)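 E. coli expressing the P450 2A6 variant plus reductase were grown 42 h at 30 °C with the indole added. DMSO extract (0.3 µL) was tested on axin-purified porcine GSK-3α/β with GS-1 peptide in buffer A, 15 µM [γ-33P]ATP, 30 °C. Residual activity given as % of a DMSO control. Means of duplicates.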
# [2] = biological target: T2, Cyclin-dependent kinase 5/CDK5 activator 1 (Homo sapiens) (UniProt Q00535+Q15078); assay: Residual Cyclin-dependent kinase 5-p35nck5a activity with L240C-mutant cytochrome P450 2A6 extract; type: protein-complex assay
# [3] = biological target: T2, Cyclin-dependent kinase 5/CDK5 activator 1 (Homo sapiens); assay: Residual Cyclin-dependent kinase 5-p35nck5a activity with L240C/N297Q mutant cytochrome P450 2A6 extract; type: protein-complex assay
# Procedure, shortened: (§3)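 The indole was fed to E. coli expressing the P450 2A6 variant with NADPH-P450 reductase, grown 42 h at 30 °C. Extract in DMSO (0.3 µL) was added to the CDK5/p25 histone H1 assay: buffer C, 15 µM [γ-33P]ATP, 30 °C. Residual activity given as % of a DMSO-only control. Means of duplicates.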
# [4] = biological target: T1, Glycogen synthase kinase-3; assay: (§4) Residual porcine GSK-3-alpha/beta kinase activity with L240C/N297Q mutant cytochrome P450 2A6 extract; type: protein assay; details: Sus scrofa; target entry is the homologue from another species; procedure, shortened: as §2
# [5] = biological target: T1, Glycogen synthase kinase-3; assay: Inhibition of porcine GSK-3-alpha/beta kinase; type: protein assay, Sus scrofa; details: target entry is the homologue from another species
# Procedure, shortened: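 Porcine brain GSK-3α/β, purified on immobilized axin and diluted 1/100 in 1 mg/mL BSA with 10 mM DTT. Substrate GS-1 phosphopeptide in buffer A (Tris-HCl pH 7.5, MgCl2, EGTA, DTT, heparin) with 15 µM [γ-33P]ATP, 30 min at 30 °C. Read by P81 filter binding and scintillation counting. Duplicates; IC50 as % of control activity.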
# [6] = biological target: Cyclin-dependent kinase 5/CDK5 activator 1 (Homo sapiens, UniProt Q00535); assay: Inhibition of Cyclin-dependent kinase 5-p35nck5a; type: protein-complex assay
# Procedure, shortened: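 Recombinant CDK5 and p25 (truncated p35), each expressed in E. coli as a GST fusion and glutathione-agarose purified, mixed in equal amounts. Read by P81 filter capture and scintillation counting. Expressed as % of uninhibited activity. Duplicates; IC50 determined.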
# [7] = biological target: Cyclin-dependent kinase 1/cyclin B (Marthasterias glacialis); assay: Inhibition of Cyclin-dependent kinase 1-cyclin B of M-phase Marthasterias glacialis oocytes
# [8] = biological target: T1, Glycogen synthase kinase-3; assay: as §4; type: protein assay; design: concentration or dose not given beside the values; details: Sus scrofa; target entry is the homologue from another species; procedure, shortened: as §2
# [9] = biological target: T1, Glycogen synthase kinase-3; assay: as §1; type: protein assay; details: Sus scrofa; target entry is the homologue from another species; remark: listed apart in the source
# Procedure, shortened: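 GSK-3α/β from porcine brain, purified on immobilized axin and diluted 1/100, assayed in buffer A with GS-1 peptide substrate and 15 µM [γ-33P]ATP for 30 min at 30 °C. Phosphate incorporation read on P81 filters by scintillation counting. Bacterial extract in DMSO added; residual activity given as % of DMSO control, mean of duplicates.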
# [10] = biological target: T2, Cyclin-dependent kinase 5/CDK5 activator 1 (Homo sapiens); assay: Residual Cyclin-dependent kinase 5-p35nck5a activity with wild-type cytochrome P450 2A6 extract; type: protein-complex assay; procedure, shortened: as §3
# [11] = biological target: T1, Glycogen synthase kinase-3; assay: Residual porcine GSK-3-alpha/beta kinase activity with wild-type cytochrome P450 2A6 extract; type: protein assay; details: Sus scrofa, target entry is the homologue from another species; procedure, shortened: as §2
# Cyclin-dependent kinase 5/CDK5 activator 1, sequence (Q00535 whole entry, the tested form may be a part): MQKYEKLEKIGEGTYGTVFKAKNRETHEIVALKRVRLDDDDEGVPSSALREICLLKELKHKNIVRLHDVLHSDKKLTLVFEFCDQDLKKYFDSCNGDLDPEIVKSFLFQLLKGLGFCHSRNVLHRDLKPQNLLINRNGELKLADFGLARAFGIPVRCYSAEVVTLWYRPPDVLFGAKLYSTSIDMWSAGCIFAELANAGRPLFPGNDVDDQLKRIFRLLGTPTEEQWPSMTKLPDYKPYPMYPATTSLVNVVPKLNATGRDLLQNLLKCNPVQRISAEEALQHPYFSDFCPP
# Cyclin-dependent kinase 5/CDK5 activator 1, sequence (Q15078 whole entry, further chain, the tested form may be a part): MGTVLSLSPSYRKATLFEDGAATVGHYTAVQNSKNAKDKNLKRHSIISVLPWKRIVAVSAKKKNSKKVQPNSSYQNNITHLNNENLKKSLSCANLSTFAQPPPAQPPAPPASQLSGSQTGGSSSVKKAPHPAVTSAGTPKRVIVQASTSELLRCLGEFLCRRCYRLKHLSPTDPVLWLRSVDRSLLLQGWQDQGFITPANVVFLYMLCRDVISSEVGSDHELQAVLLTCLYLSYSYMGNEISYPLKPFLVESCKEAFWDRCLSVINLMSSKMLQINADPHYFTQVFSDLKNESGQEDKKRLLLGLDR
# T2 sequence (Q00535 whole entry): as the sequence (Q00535 whole entry, the tested form may be a part) above
# T2 sequence (Q15078 99-307 partner limits assumed): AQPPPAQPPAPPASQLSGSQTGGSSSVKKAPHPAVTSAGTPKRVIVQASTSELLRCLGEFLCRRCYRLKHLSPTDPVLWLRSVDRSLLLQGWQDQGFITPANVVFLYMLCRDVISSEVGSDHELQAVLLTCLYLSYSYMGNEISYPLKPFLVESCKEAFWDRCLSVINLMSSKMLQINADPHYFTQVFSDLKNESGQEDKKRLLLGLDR
# T1 sequence (P49840 whole entry, looked up): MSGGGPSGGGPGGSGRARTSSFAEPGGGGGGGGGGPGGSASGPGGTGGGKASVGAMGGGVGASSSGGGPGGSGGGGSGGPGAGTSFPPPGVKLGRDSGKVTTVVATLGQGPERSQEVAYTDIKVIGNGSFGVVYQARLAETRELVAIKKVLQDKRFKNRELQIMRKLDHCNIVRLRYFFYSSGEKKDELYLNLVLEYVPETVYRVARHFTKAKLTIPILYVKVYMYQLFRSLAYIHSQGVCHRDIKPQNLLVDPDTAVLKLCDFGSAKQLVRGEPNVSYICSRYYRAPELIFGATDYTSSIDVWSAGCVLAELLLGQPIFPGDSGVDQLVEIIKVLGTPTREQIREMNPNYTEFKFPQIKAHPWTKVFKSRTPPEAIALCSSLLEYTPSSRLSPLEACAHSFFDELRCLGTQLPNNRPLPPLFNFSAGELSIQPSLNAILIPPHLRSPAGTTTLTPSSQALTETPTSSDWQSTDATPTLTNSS
# T1 sequence (P49841 whole entry, looked up): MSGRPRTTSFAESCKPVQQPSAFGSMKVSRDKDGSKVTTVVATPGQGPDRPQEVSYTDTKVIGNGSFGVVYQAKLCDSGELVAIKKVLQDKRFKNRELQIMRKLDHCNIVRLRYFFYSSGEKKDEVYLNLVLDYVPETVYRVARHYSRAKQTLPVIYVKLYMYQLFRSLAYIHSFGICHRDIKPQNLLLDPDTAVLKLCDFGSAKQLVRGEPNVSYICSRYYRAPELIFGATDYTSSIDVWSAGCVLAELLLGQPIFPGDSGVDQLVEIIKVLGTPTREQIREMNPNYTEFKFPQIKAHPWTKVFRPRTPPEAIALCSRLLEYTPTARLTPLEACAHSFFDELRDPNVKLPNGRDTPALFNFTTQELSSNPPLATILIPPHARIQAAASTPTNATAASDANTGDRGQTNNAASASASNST
residual activity [3],IC50 [5],IC50 [6],residual activity [8],SMILES,also measured
–,0.6 µM,1200 nM,–,COc1ccc2c(c1)C(=O)C(c1c(O)[nH]c3ccccc13)=N2,IC50 [7]: 2100 nM
–,2.5 µM,–,–,O=C1Nc2ccccc2/C1=C1/Nc2ccccc2C1=O [INDIRUBIN],–
–,0.8 µM,5000 nM,–,Cc1ccc2[nH]c(O)c(C3=Nc4ccccc4C3=O)c2c1,–
–,0.2 µM,800 nM,–,COc1ccc2c(c1)C(=O)C(c1c(O)[nH]c3ccc(OC)cc13)=N2,IC50 [7]: 400 nM
–,> 100 µM,> 100000 nM,–,O=C1/C(=C2\Nc3ccccc3C2=O)Nc2ccccc21 [INDIGO],–
81%,–,–,76%,c1ccc2[nH]ccc2c1,residual activity [10]: 78%; residual activity [11]: 68%
19%,–,–,15%,Cc1ccc2[nH]ccc2c1,residual activity [10]: 89%; residual activity [11]: 45%
–,> 100 µM,> 100000 nM,–,COc1ccc2c(c1)C(=O)C(c1[nH]c3ccccc3c1O)=N2,IC50 [7]: > 100000 nM
–,0.8 µM,1200 nM,–,COc1ccc2[nH]c(O)c(C3=Nc4ccccc4C3=O)c2c1,IC50 [7]: 1500 nM
–,0.55 µM,1900 nM,–,Cc1ccc2c(c1)C(=O)C(c1c(O)[nH]c3ccccc13)=N2,–
99%,–,–,71%,COC(=O)c1ccc2[nH]ccc2c1,–
–,6 µM,26000 nM,–,COc1ccc2c(c1)C(=O)C(c1[nH]c3ccc(OC)cc3c1O)=N2,IC50 [7]: 1200 nM

# Continued, compound first:
SMILES,residual activity [3],IC50 [5],IC50 [6],residual activity [8],also measured
Brc1ccc2[nH]ccc2c1,56%,–,–,–,residual activity [1]: 22%; residual activity [2]: 44%; residual activity [4]: 25%
Fc1ccc2cc[nH]c2c1,97%,–,–,87%,–
COc1ccc2[nH]ccc2c1,3%,–,–,3%,residual activity [9]: 55%; residual activity [2]: 87%
Cc1cccc2cc[nH]c12,90%,–,–,59%,–
Clc1cccc2cc[nH]c12,82%,–,–,–,residual activity [4]: 110%
COc1cc2cc[nH]c2cc1OC,80%,–,–,62%,–
O=[N+]([O-])c1ccc2cc[nH]c2c1,107%,–,–,–,residual activity ([11]; in the assay text read “cytochrome P450 2A6 L240C/N297Q mutant” for “wild-type cytochrome P450 2A6”): 63%
Nc1ccc2[nH]ccc2c1,73%,–,–,42%,–
c1cnc2[nH]ccc2c1,103%,–,–,89%,–
